What all share (format): functional
For one assay, the system named is Trichophyton rubrum. Briefly: Antifungal activity against Trichophyton rubrum assessed as growth inhibition by serial dilution method. The gist of the method: (§1)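 Compounds were dissolved in DMSO and diluted in growth medium. Incubation was at 28 °C. MIC was the lowest concentration with turbidity at the 80% inhibition threshold relative to the drug-free growth control.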

For another assay, the system named is Nannizzia gypsea. The experiment in a line: Antifungal activity against Microsporum gypseum assessed as growth inhibition by serial dilution method. The gist of the method:
as §1

The subject of the next assay is Cryptococcus neoformans. The experiment in a line: Antifungal activity against Cryptococcus neoformans assessed as growth inhibition after 72 hrs by serial dilution method. The gist of the method: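 Compounds were taken up in DMSO and diluted in growth medium. Incubation was at 35 °C with MIC read at 72 h. MIC was the lowest concentration at which turbidity reached the 80% inhibition cutoff against the untreated growth control.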

The next assay deals with Candida albicans. Briefly: Antifungal activity against Candida albicans assessed as growth inhibition after 24 hrs by serial dilution method. The essentials:
(§2)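 Candida strains were ATCC or clinical isolates. Compounds were dissolved in DMSO and serially diluted in growth medium. Plates were incubated at 35 °C and read at 24 h. MIC was the lowest concentration giving turbidity at […]80% inhibition relative to the growth control.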

Another assay deals with Candida parapsilosis. Briefly: Antifungal activity against Candida parapsilosis assessed as growth inhibition after 24 hrs by serial dilution method. The following applies: Lodderomyces parapsilosis. The gist of the method:
as §2

The test system of the next assay is Nakaseomyces glabratus. The experiment in a line: Antifungal activity against Candida glabrata assessed as growth inhibition after 24 hrs by serial dilution method. The essentials: as §2
In another assay the test system is Aspergillus fumigatus. Briefly: Antifungal activity against Aspergillus fumigatus assessed as growth inhibition after 7 days by serial dilution method. The following applies: 168 h.

Among the data in ChEMBL document CHEMBL3286105, “Design, synthesis and antifungal activity of novel triazole derivatives containing substituted 1,2,3-triazole-piperdine side chains” (2014) are MIC80 values, retold here.

SMILES strings stand for the structures. Values after ≈ are worked out from the molar mass of the structure shown.

Usually MIC80 stands for an inhibitory concentration at the 80% level, which refers to growth in some studies and to a panel of isolates in others.

For `O=C(O)CCCc1cn(C2CCN(CC(O)(Cn3cncn3)c3ccc(F)cc3F)CC2)nn1` (stereo unspecified), the MIC80 in the assay with Trichophyton rubrum was found to be 4 µg/mL (≈ 8.41 µM); with Nannizzia gypsea, 32 µg/mL (≈ 67.3 µM); in the assay with Cryptococcus neoformans, 4 µg/mL (≈ 8.41 µM); with Candida albicans it was 0.5 µg/mL (≈ 1.05 µM); in the assay with Candida parapsilosis it was 8 µg/mL (≈ 16.8 µM); with Nakaseomyces glabratus it was 4 µg/mL (≈ 8.41 µM). Further, the MIC80 with Aspergillus fumigatus was > 64 µg/mL.

Consider `CCOC(=O)c1cn(C2CCN(CC(O)(Cn3cncn3)c3ccc(F)cc3F)CC2)nn1` (stereo unspecified), for which the MIC80 in the assay on Trichophyton rubrum is > 64 µg/mL; with Nannizzia gypsea it was > 64 µg/mL; in the assay with Cryptococcus neoformans it was > 64 µg/mL; with Candida albicans, 8 µg/mL (≈ 17.3 µM); with Candida parapsilosis, > 64 µg/mL; in the assay on Nakaseomyces glabratus it was 32 µg/mL (≈ 69.3 µM). Moreover, the MIC80 in the assay on Aspergillus fumigatus is > 64 µg/mL.

In the case of `O=C(O)c1cn(C2CCN(CC(O)(Cn3cncn3)c3ccc(F)cc3F)CC2)nn1` (stereo unspecified), the MIC80 was > 64 µg/mL with Trichophyton rubrum; > 64 µg/mL in the assay with Nannizzia gypsea; 16 µg/mL (≈ 36.9 µM) in the assay with Cryptococcus neoformans; 4 µg/mL (≈ 9.23 µM) in the assay with Candida albicans; 64 µg/mL (≈ 148 µM) with Candida parapsilosis; 8 µg/mL (≈ 18.5 µM) in the assay on Nakaseomyces glabratus. In addition, in the assay on Aspergillus fumigatus, the MIC80 is > 64 µg/mL.

For the compound `OC(CN1CCC(n2cc(-c3ccccc3)nn2)CC1)(Cn1cncn1)c1ccc(F)cc1F` (stereo unspecified), the MIC80 in the assay with Trichophyton rubrum was found to be 0.5 µg/mL (≈ 1.07 µM); in the assay on Nannizzia gypsea, 4 µg/mL (≈ 8.59 µM); in the assay with Cryptococcus neoformans it was 0.25 µg/mL (≈ 0.537 µM); with Candida albicans, 0.125 µg/mL (≈ 0.269 µM); in the assay on Candida parapsilosis, 1 µg/mL (≈ 2.15 µM); in the assay on Nakaseomyces glabratus, 1 µg/mL (≈ 2.15 µM). For the same compound, the MIC80 in the assay on Aspergillus fumigatus is > 64 µg/mL.

Turning to `OC(CN1CCC(n2cc(-c3cccnc3)nn2)CC1)(Cn1cncn1)c1ccc(F)cc1F` (stereo unspecified), the MIC80 amounted to 4 µg/mL (≈ 8.57 µM) with Trichophyton rubrum; 16 µg/mL (≈ 34.3 µM) in the assay with Nannizzia gypsea; 0.125 µg/mL (≈ 0.268 µM) in the assay with Cryptococcus neoformans; 0.125 µg/mL (≈ 0.268 µM) in the assay on Candida albicans; 1 µg/mL (≈ 2.14 µM) with Candida parapsilosis; 1 µg/mL (≈ 2.14 µM) in the assay on Nakaseomyces glabratus. The MIC80 in the assay with Aspergillus fumigatus was determined as 64 µg/mL (≈ 137 µM).

Consider `OC(CN1CCC(n2cc(-c3ccc(Br)cc3)nn2)CC1)(Cn1cncn1)c1ccc(F)cc1F` (stereo unspecified), for which the MIC80 in the assay on Trichophyton rubrum came to 0.25 µg/mL (≈ 0.459 µM); with Nannizzia gypsea, 2 µg/mL (≈ 3.67 µM); in the assay with Cryptococcus neoformans it was 0.125 µg/mL (≈ 0.23 µM); with Candida albicans it was 0.125 µg/mL (≈ 0.23 µM); in the assay with Candida parapsilosis, 1 µg/mL (≈ 1.84 µM); in the assay on Nakaseomyces glabratus, 0.5 µg/mL (≈ 0.918 µM). The MIC80 in the assay with Aspergillus fumigatus was > 64 µg/mL.

`CC(=O)c1ccc(-c2cn(C3CCN(CC(O)(Cn4cncn4)c4ccc(F)cc4F)CC3)nn2)cc1` (stereo unspecified): the MIC80 stood at 1 µg/mL (≈ 1.97 µM) in the assay with Trichophyton rubrum; 2 µg/mL (≈ 3.94 µM) with Nannizzia gypsea; 0.125 µg/mL (≈ 0.246 µM) in the assay with Cryptococcus neoformans; 0.0625 µg/mL (≈ 0.123 µM) with Candida albicans; 0.5 µg/mL (≈ 0.985 µM) in the assay on Candida parapsilosis; 0.5 µg/mL (≈ 0.985 µM) in the assay on Nakaseomyces glabratus. In addition, the MIC80 in the assay on Aspergillus fumigatus was 64 µg/mL (≈ 126 µM).

With `CN(C)c1ccc(-c2cn(C3CCN(CC(O)(Cn4cncn4)c4ccc(F)cc4F)CC3)nn2)cc1` (stereo unspecified), the MIC80 with Trichophyton rubrum is 2 µg/mL (≈ 3.93 µM); in the assay on Nannizzia gypsea it was 4 µg/mL (≈ 7.87 µM); in the assay with Cryptococcus neoformans it was 1 µg/mL (≈ 1.97 µM); with Candida albicans, 0.25 µg/mL (≈ 0.492 µM); in the assay on Candida parapsilosis it was 2 µg/mL (≈ 3.93 µM); in the assay on Nakaseomyces glabratus, 2 µg/mL (≈ 3.93 µM). Also, in the assay with Aspergillus fumigatus, the MIC80 turned out to be 8 µg/mL (≈ 15.7 µM).

For `OC(CN1CCC(n2cc(-c3ccc(OC(F)(F)F)cc3)nn2)CC1)(Cn1cncn1)c1ccc(F)cc1F` (stereo unspecified), the MIC80 was 0.5 µg/mL (≈ 0.91 µM) with Trichophyton rubrum; 4 µg/mL (≈ 7.28 µM) in the assay with Nannizzia gypsea; 0.125 µg/mL (≈ 0.227 µM) in the assay on Cryptococcus neoformans; 0.0125 µg/mL (≈ 0.0227 µM) in the assay on Candida albicans; 2 µg/mL (≈ 3.64 µM) in the assay with Candida parapsilosis; 0.5 µg/mL (≈ 0.91 µM) in the assay with Nakaseomyces glabratus. In addition, in the assay on Aspergillus fumigatus, the MIC80 worked out at 8 µg/mL (≈ 14.6 µM).

As for `COc1cccc(-c2cn(C3CCN(CC(O)(Cn4cncn4)c4ccc(F)cc4F)CC3)nn2)c1` (stereo unspecified), the MIC80 in the assay on Trichophyton rubrum was found to be 4 µg/mL (≈ 8.07 µM); in the assay on Nannizzia gypsea, 32 µg/mL (≈ 64.6 µM); in the assay with Cryptococcus neoformans it was 0.125 µg/mL (≈ 0.252 µM); with Candida albicans it was 0.125 µg/mL (≈ 0.252 µM); in the assay with Candida parapsilosis it was 4 µg/mL (≈ 8.07 µM); in the assay on Nakaseomyces glabratus it was 2 µg/mL (≈ 4.04 µM). In addition, the MIC80 in the assay with Aspergillus fumigatus is > 64 µg/mL.

For `Cc1ccccc1-c1cn(C2CCN(CC(O)(Cn3cncn3)c3ccc(F)cc3F)CC2)nn1` (stereo unspecified), the MIC80 turned out to be 0.5 µg/mL (≈ 1.04 µM) with Trichophyton rubrum; 64 µg/mL (≈ 133 µM) with Nannizzia gypsea; 0.25 µg/mL (≈ 0.521 µM) in the assay with Cryptococcus neoformans; 0.125 µg/mL (≈ 0.261 µM) with Candida albicans; 0.5 µg/mL (≈ 1.04 µM) with Candida parapsilosis; 0.5 µg/mL (≈ 1.04 µM) in the assay on Nakaseomyces glabratus. Besides, the MIC80 in the assay with Aspergillus fumigatus was > 64 µg/mL.

For the compound `OC(Cn1cncn1)(Cn1cncn1)c1ccc(F)cc1F` [FLUCONAZOLE], the MIC80 worked out at 8 µg/mL (≈ 26.1 µM) in the assay on Trichophyton rubrum; 32 µg/mL (≈ 104 µM) in the assay with Nannizzia gypsea; 1 µg/mL (≈ 3.27 µM) with Cryptococcus neoformans; 0.25 µg/mL (≈ 0.816 µM) in the assay with Candida albicans; 2 µg/mL (≈ 6.53 µM) in the assay with Candida parapsilosis; 1 µg/mL (≈ 3.27 µM) in the assay on Nakaseomyces glabratus. Moreover, in the assay with Aspergillus fumigatus, the MIC80 is > 64 µg/mL.

On to `CCC(C)n1ncn(-c2ccc(N3CCN(c4ccc(OCC5COC(Cn6cncn6)(c6ccc(Cl)cc6Cl)O5)cc4)CC3)cc2)c1=O` (stereo unspecified) [ITRACONAZOLE], for which the MIC80 is 0.5 µg/mL (≈ 0.709 µM) with Trichophyton rubrum; 2 µg/mL (≈ 2.83 µM) in the assay on Nannizzia gypsea; 2 µg/mL (≈ 2.83 µM) with Cryptococcus neoformans; 1 µg/mL (≈ 1.42 µM) in the assay on Candida albicans; 4 µg/mL (≈ 5.67 µM) in the assay on Candida parapsilosis; 1 µg/mL (≈ 1.42 µM) with Nakaseomyces glabratus. Moreover, the MIC80 with Aspergillus fumigatus turned out to be 1 µg/mL (≈ 1.42 µM).
